Assay results published in ChEMBL document CHEMBL2086289, “Anti-HIV activity of semisynthetic derivatives of andrographolide and computational study of HIV-1 gp120 protein binding” (Eur J Med Chem, 2012).
Active and inactive are the calls of the source. The rule behind the calls is not given here.

What was measured:
[1] = test system: Human immunodeficiency virus 1; assay: Antiviral activity against HIV1 in human TZM-bl cells assessed as viral infectivity by luciferase assay; format: functional, organism-based; conditions: Human immunodeficiency virus 1, TZM-bl
Summary of the method: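 TZM-bl cells seeded at 4.0 × 10⁴/well and held overnight. CXCR4-tropic HIV-1 NL4.3 (MOI 0.05) was pre-incubated with compound or solvent for 1 h at 37 °C, then added in duplicate for 4 h and washed off. Cells got fresh medium with compound for 48 h, then lysis and luciferase chemiluminescence. AZT served as positive control. IC50 is the concentration giving 50% inhibition of infection versus infected untreated cells.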

[2] = Therapeutic index, ratio of CC50 for human TZM-bl cells to IC50 for HIV1; format: cell-based; conditions: read-out: Ratio CC50/IC50
Summary of the method: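 Ratio of CC50 from the 48 h MTT assay in TZM-bl cells to IC50 from the NL4.3 luciferase infectivity assay in TZM-bl cells.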

[3] = Cytotoxicity against human TZM-bl cells after 48 hrs by MTT assay; format: cell-based
Summary of the method: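 TZM-bl cells seeded at 6.0 × 10³/well and incubated 24 h at 37 °C, 5% CO₂. They were then exposed to four compound concentrations (4, 20, 100, 500) or solvent for 48 h. MTT was added for 4 h at 37 °C, followed by overnight solubilization in SDS/DMF/PBS. Absorbance read at 570 nm with a 690 nm reference. Viability was scored relative to untreated cells, and CC50 came from nonlinear curve fitting.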

[4] = Inhibition of HIV1 gp120 expressed in human HL2/3 cells assessed as Hl2/3 cell fusion to compound-treated human TZM-bl cells after 48 hrs by luciferase assay; format: cell-based, Human immunodeficiency virus 1
Summary of the method: (§1)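 Either HL2/3 cells (HeLa-derived, expressing HIV-1 HxB2 Env plus Tat, Gag, Rev and Nef; G418-maintained) or TZM-bl cells were pre-treated with compound, then washed. Treated cells were co-cultured with the untreated partner line at 1:1 (1.0 × 10⁵ cells/well) for 48 h at 37 °C, 5% CO₂. Luciferase activity was measured and inhibition scored relative to no-compound co-cultures, with Bicyclam as reference. IC50 is the concentration giving 50% inhibition of luciferase expression.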

[5] = test system: Human immunodeficiency virus 1; assay: Antiviral activity against HIV1 assessed as inhibition of syncytia formation; format: functional, organism-based
[6] = target: Protease (Human immunodeficiency virus 1) (UniProt Q9YQ12); assay: Inhibition of HIV1 protease at 50 uM by ELISA
Sequence of Protease (Human immunodeficiency virus 1) (Q9YQ12 as listed by the source): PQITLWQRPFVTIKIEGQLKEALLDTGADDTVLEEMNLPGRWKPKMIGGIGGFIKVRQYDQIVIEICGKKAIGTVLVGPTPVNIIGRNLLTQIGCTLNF
Summary of the method: (§2)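 Single-concentration screens run with commercial kits per the manufacturers' protocols. RT was measured by ELISA kit, with nevirapine 1 mM as positive control. HIV-1 protease was measured by a protease assay kit, with saquinavir 1 mM as positive control.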

[7] = target: Human immunodeficiency virus type 1 reverse transcriptase (Human immunodeficiency virus 1) (UniProt Q72547); assay: Inhibition of HIV1 reverse transcriptase at 50 uM by ELISA; summary of the method: as §2
[8] = (§3) Inhibition of HIV1 gp120 expressed in human HL2/3 cells assessed as compound-treated HL2/3 cell fusion to human TZM-bl cells after 48 hrs by luciferase assay; format: cell-based, Human immunodeficiency virus 1; summary of the method: as §1
TZM-bl = assay: as §3; format: cell-based; conditions: Human immunodeficiency virus 1; summary of the method: as §1
[9] = Human immunodeficiency virus 1, TZM-bl, 48 h, read-out: IC50

| SMILES | IC50 ([1]; read-out: IC50) [µM] | IC50 ([1]; read-out: pIC50 (converted)) [µM] | IC50 ([4]; tzm-bl) | inhibition [6] | inhibition [7] | IC50 [8, 9] [µM] | IC50 [4, 9] [µM] | IC50 ([8]; tzm-bl) | selectivity ratio [2] | CC50 at 48 h [3] [µM] | inhibition [5] | inhibition (TZM-bl) |
| --- | --- | --- | --- | --- | --- | --- | --- | --- | --- | --- | --- | --- |
| C=C1CC[C@@H]2[C@]3(C)COC(c4ccc(O)cc4O)O[C@@H]3CC[C@@]2(C)[C@@H]1C/C=C1/C(=O)OC[C@H]1O (some centres not stated) | 1.09 | 1.1 | – | – | – | – | – | – | 164 | 179 | – | – |
| C=C1CC[C@@H]2[C@]3(C)COC(c4cccc([N+](=O)[O-])c4)O[C@@H]3CC[C@@]2(C)[C@@H]1C/C=C1/C(=O)OC[C@H]1O (some centres not stated) | 0.51 | 0.513 | Not Active | inactive | inactive | 1.6 | – | – | 1460 | 745 | Active | Dose-dependent effect |
| C=C1CC[C@@H]2[C@]3(C)COC(c4ccc5c(c4)OCO5)O[C@@H]3CC[C@@]2(C)[C@@H]1C/C=C1/C(=O)OC[C@H]1O (some centres not stated) | 2.75 | 2.75 | – | – | – | – | – | – | 599 | 1650 | – | – |
| C=C(C)[C@@H]1CC[C@]2(C(=O)NCCCCCCCC(=O)N[C@@H](CC(C)C)[C@H](O)CC(=O)O)CC[C@]3(C)[C@H](CC[C@@H]4[C@@]5(C)CC[C@H](O)C(C)(C)[C@@H]5CC[C@]43C)[C@@H]12 | 0.1 | 0.1 | – | – | – | – | – | – | – | – | – | – |
| C=C1CC[C@@H]2[C@](C)(CO)[C@H](O)CC[C@@]2(C)[C@@H]1C/C=C1/C(=O)OC[C@H]1OC(=O)c1ccc(Cl)nc1Cl | 0.83 | 0.832 | Not Active | inactive | inactive | 1.1 | – | – | 12500 | 10400 | Active | Dose-dependent effect |
| C=C1CC[C@@H]2[C@]3(C)COC(c4ccc(O)cc4)O[C@@H]3CC[C@@]2(C)[C@@H]1C/C=C1/C(=O)OC[C@H]1O (some centres not stated) | 2.1 | 2.09 | – | – | – | – | – | – | 24 | 50 | – | – |
| C=C1CC[C@@H]2[C@](C)(COC(=O)NS(=O)(=O)c3ccc(C)cc3)[C@H](O)CC[C@@]2(C)[C@@H]1C/C=C1/C(=O)OC[C@H]1O | 2.08 | 2.09 | – | – | – | – | – | – | 978 | 2040 | – | – |
| C=C1CC[C@@H]2[C@]3(C)COC(c4ccc(O)c(OC)c4)O[C@@H]3CC[C@@]2(C)[C@@H]1C/C=C1/C(=O)OC[C@H]1O (some centres not stated) | 6.09 | 6.03 | – | – | – | – | – | – | 10 | 59 | – | – |

More lines, main results first:

| IC50 ([1]; read-out: IC50) [µM] | IC50 ([1]; read-out: pIC50 (converted)) [µM] | IC50 ([4]; tzm-bl) | inhibition [6] | inhibition [7] | IC50 [8, 9] [µM] | IC50 [4, 9] [µM] | IC50 ([8]; tzm-bl) | SMILES | selectivity ratio [2] | CC50 at 48 h [3] [µM] | inhibition [5] | inhibition (TZM-bl) |
| --- | --- | --- | --- | --- | --- | --- | --- | --- | --- | --- | --- | --- |
| – | – | – | – | – | – | 1.6 | Not Active | Br.c1cc(CN2CCCNCCNCCCNCC2)ccc1CN1CCCNCCNCCCNCC1 | – | – | – | – |
| 0.59 | 0.589 | Not Active | inactive | inactive | 1.7 | – | – | C=C1CC[C@@H]2[C@](C)(CO)[C@H](O)CC[C@@]2(C)[C@@H]1C/C=C1/C(=O)OC[C@H]1O [ANDROGRAPHOLIDE] | 2880 | 1700 | Active | Dose-dependent effect |
| 84.2 | 85.1 | – | – | – | – | – | – | C=C1CC[C@@H]2[C@](C)(CO)[C@H](O)CC[C@@]2(C)[C@@H]1C/C=C1/C(=O)OC[C@H]1OC(=O)c1ccccc1O | 12 | 1080 | – | – |
| 9.94 | 10 | – | – | – | – | – | – | C=C1CC[C@@H]2[C@]3(C)COC(c4ccc(Cl)cc4)O[C@@H]3CC[C@@]2(C)[C@@H]1C/C=C1/C(=O)OC[C@H]1O (some centres not stated) | 44 | 440 | – | – |
